The test system of data set [1] is Plasmodium falciparum. The experiment in a line: Antiplasmodial activity against chloroquine sensitive Plasmodium falciparum 3D7 infected in human erythrocytes assessed as inhibition of parasite growth incubated for 72 hrs by SYBR green I staining based fluorescence plate reader analysis. It counts as functional, organism-based. Particulars: 3D7, Erythrocyte. The method, boiled down: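 Pf3D7 or PfINDO was cultured in O+ human erythrocytes at 37 °C under 5% O2/5% CO2/90% N2 and ring-synchronised with 5% sorbitol. Cultures were exposed to 0–100 μM in triplicate for 72 h, with final DMSO 0.4%. After SYBR Green I lysis buffer (1 h, dark, 37 °C), fluorescence was read at 485/530 nm. Chloroquine-well counts were subtracted as background, and IC50 was obtained by non-linear regression.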

A short description of data set [2]: Resistance index, ratio of IC50 of chloroquine resistant Plasmodium falciparum INDO to chloroquine sensitive Plasmodium falciparum 3D7. Format: functional. The method, boiled down:
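Resistance index = IC50 against PfINDO / IC50 against Pf3D7. Both IC50s came from 72 h SYBR Green I assays.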

The subject of data set [3] is Plasmodium falciparum. Briefly: Antiplasmodial activity against chloroquine resistant Plasmodium falciparum INDO trophozoites infected in human erythrocytes assessed as increase in reactive oxygen species level at 2 times IC50 concentration incubated for 8 hrs by H2DCFDA staining based fluorescence analysis. Format: functional, organism-based. Particulars: Erythrocyte. The method, boiled down: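 PfINDO trophozoites (24–28 h post-invasion), 2% parasitemia, 2% haematocrit, were loaded with CM-H2DCFDA (5 μM, 30 min) and washed with PBS. They were then treated at 2× IC50 for 8 h, and DCF fluorescence was read at 530 nm. Controls were 100 μM H2O2 (positive) and 0.4% DMSO (negative). Triplicate biological samples.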

The nature of data set [4]: Selectivity index, ratio of CC50 for human Huh-7 cells to IC50 for antiplasmodial activity against chloroquine resistant Plasmodium falciparum INDO infected in human erythrocytes. It counts as toxicity, cell-based. Particulars: read-out: Ratio CC50/IC50. The procedure, abridged: (§1)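 Selectivity index = CC50 / PfINDO IC50. CC50 came from MTT assays: 10^4 HEK293 or HUH7 cells per well, seeded overnight and exposed to 0–100 μM for 24 h, then MTT for 4 h at 37 °C with formazan dissolved in DMSO and read at A570. Controls were 0.8% DMSO (full growth) and 10% DMSO (zero growth).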

Data set [5] in a line: Selectivity index, ratio of CC50 for human HEK293 cells to IC50 of chloroquine resistant Plasmodium falciparum INDO infected in human erythrocytes. Format: toxicity, cell-based. The note with it: read-out: Ratio CC50/IC50. The procedure, abridged: as §1
Data set [6] concerns Plasmodium falciparum. The experiment in a line: Antiplasmodial activity against chloroquine resistant ring-stage Plasmodium falciparum INDO infected in human erythrocytes assessed as inhibition of parasite growth incubated for 12 hrs. The note with it: Erythrocyte. Format: functional, organism-based. The procedure, abridged:
(§2)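 PfINDO cultures were staged at 0–6 h (rings), 18–22 h (trophozoites), 30–34 h (early schizonts) and 40–44 h (late schizonts) post-invasion. Each was exposed to varying concentrations for 12 h, washed free of compound by centrifugation, and grown 48 h in drug-free medium. IC50 came from growth curves, with untreated culture as 100% and chloroquine-treated culture as 0% growth.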

Data set [7] deals with Plasmodium falciparum. The experiment in a line: Antimalarial activity against chloroquine resistant late schizont Plasmodium falciparum INDO infected in human erythrocytes assessed as inhibition of parasite growth incubated for 12 hrs. Format: functional, organism-based. Particulars: Erythrocyte. The method, boiled down:
as §2

Data set [8] concerns Plasmodium falciparum. Briefly: Additive antiplasmodial activity against multidrug-resistant Plasmodium falciparum Cam3.1R539T infected in human erythrocytes at 8 times IC50 concentration incubated for 72 hrs in presence of artemisinin by SYBR green I staining based fluorescence assay. Particulars: Erythrocyte. It counts as functional, organism-based. The procedure, abridged:
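P. falciparum Cam3.1R539T in O+ human erythrocytes, 1% parasitemia, 2% haematocrit. 8× IC50 stocks of test compound and standard drug were mixed at molar ratios 4:1, 3:2, 2:3 and 1:4, then serially diluted two-fold. Plates were incubated 72 h at 37 °C and read by SYBR Green I lysis. Controls were 0.4% DMSO (100% growth) and 4 μM chloroquine (0% growth). ΣFIC = FICA + FICB; <1 synergistic, 1.0–2.0 additive, >2.0 antagonistic.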

The nature of data set [9]: Toxicity in mouse assessed as change in body weight at 100 mg/kg, po measured after 45 mins. Particulars: in vivo, 0.75 h. Format: organism-based. The procedure, abridged: (§3)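 Acute oral toxicity per OECD 423. Mice were fasted 4 h, given a single 100 mg/kg oral dose, and observed for 45 min for signs of acute toxicity, compared with untreated controls.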
The nature of data set [10]: Toxicity in mouse assessed as change in temperature at 100 mg/kg, po measured after 45 mins. Particulars: in vivo, 0.75 h. Format: organism-based. The procedure, abridged:
as §3

Data set [11] can be described thus: Toxicity in mouse assessed as appetite loss at 100 mg/kg, po measured after 45 mins. It counts as organism-based. Particulars: in vivo, 0.75 h. The procedure, abridged:
as §3

Data set [12] can be described thus: Toxicity in mouse assessed as effect on water intake at 100 mg/kg, po measured after 45 mins. Format: organism-based. The note with it: in vivo, 0.75 h. The procedure, abridged: as §3
Data set [13] can be described thus: Toxicity in mouse assessed as effect on rate of respiration at 100 mg/kg, po measured after 45 mins. Format: organism-based. Particulars: in vivo, 0.75 h. The method, boiled down:
as §3

Data set [14] can be described thus: Toxicity in mouse assessed as sedation at 100 mg/kg, po measured after 45 mins. Format: organism-based. The note with it: in vivo, 0.75 h. The procedure, abridged: as §3
The nature of data set [15]: Toxicity in mouse assessed as diarrhea at 100 mg/kg, po measured after 45 mins. Format: organism-based. The note with it: in vivo, 0.75 h. The procedure, abridged: as §3
Data set [16] in a line: Toxicity in mouse assessed as lacrimation at 100 mg/kg, po measured after 45 mins. It counts as organism-based. The note with it: in vivo, 0.75 h. The method, boiled down:
as §3

The nature of data set [17]: Toxicity in mouse assessed as coma at 100 mg/kg, po measured after 45 mins. Particulars: in vivo, 0.75 h. Format: organism-based. The procedure, abridged: as §3
Data set [18] is described as follows: Toxicity in mouse assessed as death at 100 mg/kg, po measured after 45 mins. It counts as organism-based. Particulars: in vivo, 0.75 h. The procedure, abridged: as §3
Another data set deals with Plasmodium berghei. Briefly: Antimalarial activity against Plasmodium berghei ANKA infected in mouse model of malaria assessed as reduction in parasite infection by measuring median survival at 100 mg/kg, po. Format: functional.
Data set [19] in a line: Binding affinity to Plasmodium falciparum GAP50 assessed as dissociation constant by SPR analysis. The method, boiled down:
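GAP50 at 50 μg ml−1 in 10 mM acetate pH 4.5 was amine-coupled (EDC/NHS) onto a CM5 chip. Analytes at several concentrations in 5% DMSO/1× PBS; association 60 s, dissociation 120 s, flow 30 μl min−1. Regeneration with 10 mM glycine pH 3.0 for 30 s. Sensorgrams fitted to a 1:1 Langmuir model giving ka, kd and KD.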
A general note: Surface plasmon resonance follows binding to a sensor surface in real time, without labels.

Data set [20] has as its system Plasmodium falciparum. Briefly: Antiplasmodial activity against chloroquine sensitive Plasmodium falciparum 3D7 infected in human erythrocytes assessed as inhibition of parasite growth at 100 uM incubated for 72 hrs by SYBR green I staining based fluorescence plate reader analysis relative to control. It counts as functional. The note with it: 3D7, Erythrocyte. The method, boiled down:
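Pf3D7 grown in O+ human erythrocytes at 4% haematocrit, Albumax (0.05%)-RPMI, 37 °C, 5% O2/5% CO2/90% N2, sorbitol-synchronised at ring stage. Single-point screen at 100 μM, final DMSO 0.4%, triplicate wells, 72 h. Read-out by SYBR Green I lysis buffer (Tris pH 7.5, EDTA, saponin, Triton X-100), 1 h dark at 37 °C, ex 485/em 530 nm. Growth expressed relative to untreated culture.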

Calls of active or inactive are those of the source. No cut-off for these calls is given here.

By IC50 is commonly meant the concentration that gives 50% inhibition. Broadly, the inhibition is the percentage by which the read-out fell short of the control.

In the case of `Clc1ccc2c(N3CCN(CCCn4nnc(-c5ccc(Br)cc5)n4)CC3)ccnc2c1`, the IC50 with Plasmodium falciparum [1] came out at 1850 nM; in the data set with Plasmodium falciparum [6], 2270 nM; in the data set with Plasmodium falciparum [7], 1500 nM. Further, the Ratio IC50 in data set [2] was 1.21. The result in the data set with Plasmodium falciparum [3] and with Plasmodium falciparum [8] was Active. Moreover, the selectivity ratio in data set [4] was 128; in [5] it was 178. The Activity result in data set [9], in data set [10], in [11], in data set [12], in data set [13] and in data set [14] was “Non-Toxic” in each case. The Activity entry in data set [15], in data set [16], in [17] and in data set [18] was “Non-Toxic” each time. Further, the Survival in the data set on Plasmodium berghei is 28 days. For the same compound, the Kd in [19] was 0.191 s⁻¹. Besides, in the data set with Plasmodium falciparum [20], the inhibition at 100 µM is greater than 50%.
With `O=C(Cn1nnc(-c2cccc([N+](=O)[O-])c2)n1)N1CCN(c2ccnc3cc(Cl)ccc23)CC1`, the IC50 in the data set on Plasmodium falciparum [1] worked out at 2230 nM; in the data set on Plasmodium falciparum [6] it was 7510 nM; with Plasmodium falciparum [7], 7100 nM. In data set [2], the Ratio IC50 is 0.8. Besides, the result in the data set on Plasmodium falciparum [3] and with Plasmodium falciparum [8] was Active. Further, the selectivity ratio in data set [4] and in [5] was 223 throughout. Besides, the Activity entry in data set [9], in data set [10], in [11], in [12], in data set [13] and in data set [14] was “Non-Toxic” throughout. For the same compound, the Activity entry in data set [15], in data set [16], in data set [17] and in data set [18] was “Non-Toxic” in each case. In addition, the Survival in the data set on Plasmodium berghei is 22 days. In addition, in data set [19], the Kd turned out to be 0.006 s⁻¹. The inhibition at 100 µM in the data set on Plasmodium falciparum [20] is greater than 50%.
